# Measurements taken from ChEMBL document CHEMBL4619769, “N-Aryl-3-mercaptosuccinimides as Antivirulence Agents Targeting Pseudomonas aeruginosa Elastase and Clostridium Collagenases” (J Med Chem, 2020).
# The source made the active and inactive calls. The calls are words filed in the database; no cut-off is given here.
# Columns and labels:
# Elastase [1] = target: T1, Elastase (Pseudomonas aeruginosa (strain ATCC 15692 / PAO1 / 1C / PRS 101 / LMG12228), UniProt P14756); assay: Inhibition of Pseudomonas aeruginosa PA14 LasB using 2-Aminobenzoyl-AlaGly-Leu-Ala-4-Nitrobenzylamide as fluorogenic substrate preincubated for 15 mins followed by substrate addition measured after 60 mins by FRET assay
# T1 sequence (P14756 whole entry): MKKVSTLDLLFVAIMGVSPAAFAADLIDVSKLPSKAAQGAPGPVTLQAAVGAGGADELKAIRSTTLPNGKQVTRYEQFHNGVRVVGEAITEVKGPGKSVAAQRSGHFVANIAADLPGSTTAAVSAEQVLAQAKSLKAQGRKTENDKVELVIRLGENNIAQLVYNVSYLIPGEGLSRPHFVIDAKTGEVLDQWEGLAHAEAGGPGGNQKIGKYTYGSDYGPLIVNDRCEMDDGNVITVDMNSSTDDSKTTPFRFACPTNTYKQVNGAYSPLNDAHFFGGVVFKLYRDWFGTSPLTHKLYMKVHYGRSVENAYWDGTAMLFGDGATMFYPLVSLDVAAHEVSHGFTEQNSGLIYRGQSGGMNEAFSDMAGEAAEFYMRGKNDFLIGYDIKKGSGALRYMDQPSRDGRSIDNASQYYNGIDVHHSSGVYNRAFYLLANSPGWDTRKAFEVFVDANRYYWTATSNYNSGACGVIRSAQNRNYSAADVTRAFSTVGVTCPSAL
# Outline: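 IC50 from at least two independent experiments, each run in duplicate. Thioacetate analogues were scored as percent inhibition at 200 μM.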
# HepG2 = assay: Cytotoxicity against human HepG2 cells assessed as reduction in cell viability by MTT assay; type: cell-based
# HEK293 = assay: Cytotoxicity against HEK293 cells assessed as reduction in cell viability by MTT assay; type: cell-based; details: Homo sapiens
# A549 = assay: Cytotoxicity against human A549 cells assessed as reduction in cell viability by MTT assay; type: cell-based
# [2] = Toxicity in 1 day post-fertilized zebrafish embryo AB measured up to 120 hrs post-fertilization by microscopic analysis; set-up: species or system Danio rerio; details: in vivo, read-out: MTC
# Outline: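 Embryos were placed singly per well, 10 per condition, in freshly prepared compound at 2–100 μM with 1% DMSO final. Defects, heart rate, touch-evoked locomotion and survival were scored daily by microscopy; read-out was maximum tolerated concentration.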
# Collagenase ColH = target: T2, Collagenase ColH (Hathewaya histolytica, UniProt Q46085); assay: Inhibition of Clostridium histolyticum ColH peptidase domain expressed in Escherichia coli BL21(DE3) cells using Mca-Ala-Gly-Pro-Pro-Gly-Pro-Dpa-Gly-Arg-NH2 as substrate preincubated for 1 hr followed by substrate addition measured for 2 mins by FRET assay
# T2 sequence (Q46085 whole entry): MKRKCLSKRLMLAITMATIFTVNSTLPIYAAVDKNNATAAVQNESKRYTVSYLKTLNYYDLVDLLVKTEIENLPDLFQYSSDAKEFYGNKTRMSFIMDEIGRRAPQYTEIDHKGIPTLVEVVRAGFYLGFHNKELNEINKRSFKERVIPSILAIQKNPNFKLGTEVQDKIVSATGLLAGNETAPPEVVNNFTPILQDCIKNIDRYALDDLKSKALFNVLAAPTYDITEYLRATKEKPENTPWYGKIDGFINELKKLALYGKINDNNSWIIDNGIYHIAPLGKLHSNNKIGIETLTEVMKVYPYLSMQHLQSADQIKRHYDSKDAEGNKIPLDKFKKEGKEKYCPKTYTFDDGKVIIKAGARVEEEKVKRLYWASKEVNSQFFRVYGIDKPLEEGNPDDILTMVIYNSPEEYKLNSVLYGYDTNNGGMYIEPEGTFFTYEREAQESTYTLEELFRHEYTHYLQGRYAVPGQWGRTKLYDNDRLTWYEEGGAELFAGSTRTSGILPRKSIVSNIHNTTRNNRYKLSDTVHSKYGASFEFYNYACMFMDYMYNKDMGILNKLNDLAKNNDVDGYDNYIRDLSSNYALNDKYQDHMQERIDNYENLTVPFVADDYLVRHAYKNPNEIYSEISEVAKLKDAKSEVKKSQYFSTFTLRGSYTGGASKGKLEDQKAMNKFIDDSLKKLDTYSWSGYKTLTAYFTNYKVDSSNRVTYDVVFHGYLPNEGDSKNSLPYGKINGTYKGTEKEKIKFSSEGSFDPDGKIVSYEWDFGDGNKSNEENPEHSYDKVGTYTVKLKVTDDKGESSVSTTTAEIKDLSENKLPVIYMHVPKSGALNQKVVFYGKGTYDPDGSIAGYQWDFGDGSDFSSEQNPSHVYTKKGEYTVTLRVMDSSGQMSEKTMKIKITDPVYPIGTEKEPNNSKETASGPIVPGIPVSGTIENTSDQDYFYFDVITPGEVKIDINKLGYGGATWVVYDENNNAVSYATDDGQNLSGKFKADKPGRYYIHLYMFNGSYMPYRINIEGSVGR
# Outline: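 Peptidolytic ColH-PD activity read by FRET. Compounds were first screened at 1 μM (means of three independent experiments), then tested dose-response with the reducing agent TCEP present. IC50 values came from at least two independent experiments run in duplicate.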
# Pseudomonas aeruginosa = assay: Toxicity in Pseudomonas aeruginosa PA14 assessed as reduction in bacterial growth after 18 hrs; type: organism-based; details: in vivo
# Elastase [3] = target: T1, Elastase; assay: Inhibition of Pseudomonas aeruginosa LasB using aminobenzoyl-Ala-Gly-Leu-Ala-p-nitro-benzyl-amide as fluorogenic substrate by fluorimetric assay
# Bacillus cereus = assay: Ex vivo inhibition of Bacillus cereus Q1 ColQ1-mediated collagenolytic-activity in pig skin explant assessed as reduction in hydroxyproline release up to 400 uM preincubated for 1 hr followed by skin explant addition and measured upto 24 hrs by spectrophotometric assay
# Outline: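 Pig skin explant punches, stored in DMEM with 15% glycerol at −80 °C, incubated in DMEM with 300 nM ColQ1, 4 mM CaCl2 and 10 μM ZnCl2. Compound pre-incubated with the enzyme mixture for 1 h at 37 °C, 5% CO2, then explant added, shaken at 300 rpm at 37 °C. Medium sampled at time points; hydroxyproline measured by absorbance against a hydroxyproline calibration curve.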
# Hathewaya histolytica = assay: Toxicity in Clostridium histolyticum DSM 1126 assessed as reduction in bacterial growth after 48 hrs; type: organism-based; details: in vivo
# Outline: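 Brain heart infusion broth; inoculum adjusted to McFarland 2 then prediluted 1:100. […] Means of at least two independent determinations.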
compound,measurement,setting,value
COc1ccc(N2C(=O)CC(SC(C)=O)C2=O)cc1 (stereo unspecified),IC50,Elastase [1],> 200 µM
CC(=O)SCC1CC(=O)N(c2ccc(C(C)=O)cc2)C1=O (stereo unspecified),IC50,Elastase [1],> 200 µM
O=C(CS)Nc1ccc(Cl)c(Cl)c1,IC50,HepG2,> 100 µM
same,IC50,HEK293,> 100 µM
same,IC50,A549,> 100 µM
same,MNTC,[2],10 µM
CC(=O)c1ccc(NC(=O)CS)cc1,IC50,Collagenase ColH,0.017 µM
same,IC50,HepG2,> 100 µM
same,IC50,HEK293,> 100 µM
same,IC50,A549,> 100 µM
O=C1CC(S)C(=O)N1c1ccc(F)c(F)c1 (stereo unspecified),MNTC,[2],≥ 30 µM
same,MIC,Pseudomonas aeruginosa,> 100 µM
COc1ccc(N2C(=O)CC(CSC(C)=O)C2=O)cc1 (stereo unspecified),IC50,Elastase [1],> 200 µM
O=C1CC(CS)C(=O)N1c1ccc(Cl)c(Cl)c1 (stereo unspecified),MIC,Pseudomonas aeruginosa,> 100 µM
O=C1CC(CS)C(=O)N1c1ccc(F)c(F)c1 (stereo unspecified),MIC,Pseudomonas aeruginosa,> 100 µM
CC(=O)SCC1CC(=O)N(c2ccccc2)C1=O (stereo unspecified),IC50,Elastase [1],> 200 µM
CC(=O)c1ccc(N2C(=O)CC(CS)C2=O)cc1 (stereo unspecified),IC50,Elastase [1],> 200 µM
NC(=O)[C@H](Cc1ccc(O)cc1)NC(=O)[C@H](Cc1c[nH]c2ccccc12)NC(=O)CS,Ki,Elastase [3],0.0405 µM
CC(=O)SCC1CC(=O)N(c2ccc(Cl)c(Cl)c2)C1=O (stereo unspecified),IC50,Elastase [1],> 200 µM
CC(=O)c1ccc(N2C(=O)CC(S)C2=O)cc1 (stereo unspecified),IC50,HepG2,> 100 µM
same,IC50,HEK293,> 100 µM
same,IC50,A549,> 100 µM
same,MNTC,[2],≥ 30 µM
same,inhibition,Bacillus cereus,Active
same,MIC,Hathewaya histolytica,> 100 µM
O=C1CC(S)C(=O)N1c1ccc(Cl)c(Cl)c1 (stereo unspecified),IC50,HepG2,> 100 µM
same,IC50,HEK293,> 100 µM
same,IC50,A549,> 100 µM
same,MIC,Pseudomonas aeruginosa,> 100 µM
CC(=O)SC1CC(=O)N(c2ccc(Cl)c(Cl)c2)C1=O (stereo unspecified),IC50,Elastase [1],> 200 µM
CC(=O)SC1CC(=O)N(c2ccc(OC(F)(F)F)c(Cl)c2)C1=O (stereo unspecified),IC50,Elastase [1],> 200 µM
